This is an account of results in ChEMBL document CHEMBL3414569, “Amino acid modified xanthone derivatives: novel, highly promising membrane-active antimicrobials for multidrug-resistant Gram-positive bacterial infections” (J Med Chem, 2015).

In data set [1] the test system is Staphylococcus aureus. Nature of the data set: Antimicrobial activity against Staphylococcus aureus ATCC 29213 in presence of 4% BSA by broth macrodilution method. It counts as functional. An outline of the steps:
(§1)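 MIC by CLSI broth macrodilution in Mueller Hinton broth, with BSA added to the bacterial suspension at a final 4% w/v. Inoculum was made by direct colony suspension from an 18−20 h tryptic soy agar plate.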

Data set [2] concerns Staphylococcus aureus. Description: Antimicrobial activity against methicillin resistant Staphylococcus aureus DM21455 in absence of 4% BSA by broth macrodilution method. It counts as functional. The method, boiled down:
(§2)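 Broth macrodilution MIC in Mueller Hinton broth following CLSI guidelines. Inoculum was prepared by direct colony suspension from an 18−20 h tryptic soy agar plate.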

The test system of data set [3] is Staphylococcus aureus. Nature of the data set: Antimicrobial activity against Staphylococcus aureus ATCC 29213 in absence of 4% BSA by broth macrodilution method. In kind it is functional. The method, boiled down: as §2
The subject of data set [4] is Staphylococcus aureus. Description: Antimicrobial activity against methicillin resistant Staphylococcus aureus DM21455 in presence of 4% BSA by broth macrodilution method. It counts as functional. The method, boiled down: as §1
The nature of data set [5]: Selectivity index, ratio of HC50 for induction of hemolysis in New Zealand white rabbit RBC to MIC for Staphylococcus aureus DM4001.
A short description of data set [6]: Selectivity index, ratio of HC50 for induction of hemolysis in New Zealand white rabbit RBC to MIC for Staphylococcus aureus DM09809R.
The nature of data set [7]: Selectivity index, ratio of HC50 for induction of hemolysis in New Zealand white rabbit RBC to MIC for Bacillus cereus ATCC 11778.
The next data set relates to Bacillus cereus. Nature of the data set: Antimicrobial activity against Bacillus cereus ATCC 11778 by broth macrodilution method. In kind it is functional. An outline of the steps:
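CLSI broth macrodilution in Mueller Hinton broth. Inoculum was made by direct colony suspension from colonies on an 18−20 h tryptic soy agar plate. The value is the MIC.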

Data set [8] deals with Staphylococcus aureus. Nature of the data set: Antimicrobial activity against methicillin resistant Staphylococcus aureus DM09809R by broth macrodilution method. It counts as functional. An outline of the steps:
as §2

A short description of data set [9]: Selectivity index, ratio of HC50 for induction of hemolysis in New Zealand white rabbit RBC to MIC for Staphylococcus aureus DM21455.
The subject of data set [10] is Staphylococcus aureus. Description: Antimicrobial activity against methicillin resistant Staphylococcus aureus DM21455 by broth macrodilution method. It counts as functional. The method, boiled down:
as §2

A short description of data set [11]: Induction of hemolysis in New Zealand white rabbit RBC after 1 hr. In kind it is cell-based, Oryctolagus cuniculus, Erythrocyte. The conditions noted are these: New Zealand white, red blood cells (RBC). An outline of the steps:
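Fresh red blood cells isolated from New Zealand white rabbits. Lysis measured over a compound concentration series; HC50 taken as the concentration lysing 50% of RBCs.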

In data set [12] the test system is Staphylococcus aureus. Nature of the data set: Antimicrobial activity against Staphylococcus aureus DM4001 by broth macrodilution method. It counts as functional. An outline of the steps:
as §2

Data set [13] in a line: Retention time of the compound. It counts as physicochemical. An outline of the steps: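 Reverse-phase HPLC of 20 μL injections of a 10 μg/mL sample at 1 mL/min. Gradient: 5−55% ACN over 5 min, then 55−95% over 15 min.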
In data set [14] the test system is Enterococcus. Description: Antimicrobial activity against vancomycin-sensitive Enterococcus isolates by broth macrodilution method. In kind it is functional.
Data set [15] concerns Enterococcus. Description: Antimicrobial activity against vancomycin-resistant Enterococcus isolates by broth macrodilution method. In kind it is functional.
The test system of data set [16] is Staphylococcus aureus. Description: Bactericidal activity against Staphylococcus aureus DM21455 assessed as reduction in bacterial count 2048 ug/mL after 24 hrs by cell counting based time assay. In kind it is functional, organism-based. The method, boiled down:
(§3)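 Time-kill at 35 °C with colonies taken from an 18−20 h tryptic soy agar plate and suspended in CA-MHB at 10^5−10^6 CFU/mL, then drug added. Aliquots taken at set times were diluted 10-fold serially in D/E neutralization broth, spread on tryptic soy agar, incubated 48−72 h at 35 °C, and colonies counted. Strains: MRSA DM21455, vanA and vanB VRE.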

The subject of data set [17] is Enterococcus. Description: Bactericidal activity against vancomycin-resistant Enterococcus isolates assessed as reduction in bacterial count 2048 ug/mL after 24 hrs by cell counting based time assay. In kind it is functional, organism-based. The method, boiled down:
as §3

A further data set has as its system Streptococcus. Nature of the data set: Antimicrobial activity against Streptococcus isolates by broth macrodilution method. It counts as functional.
Another data set deals with Listeria monocytogenes. Nature of the data set: Antimicrobial activity against Listeria monocytogenes isolates by broth macrodilution method. It counts as functional.
The test system of data set [18] is Enterococcus. Description: Bactericidal activity against vancomycin-resistant Enterococcus isolates assessed as reduction in bacterial count 2048 ug/mL after 2 hrs by cell counting based time assay. In kind it is functional, organism-based. The method, boiled down:
as §3

In the next data set the test system is Corynebacterium jeikeium. Nature of the data set: Antimicrobial activity against Corynebacterium jeikeium isolates by broth macrodilution method. In kind it is functional.
For data set [19], the system named is Staphylococcus aureus. Nature of the data set: Bactericidal activity against Staphylococcus aureus DM21455 assessed as reduction in bacterial count 2048 ug/mL after 2 hrs by cell counting based time assay. In kind it is functional, organism-based. The method, boiled down:
as §3

In data set [20] the test system is Staphylococcus aureus. Description: Antimicrobial activity against Staphylococcus aureus ATCC 29213 by broth macrodilution method. In kind it is functional. An outline of the steps: as §2
Data set [21] deals with Staphylococcus aureus. Nature of the data set: Antimicrobial activity against Staphylococcus aureus ATCC 29213 infected in mouse cornea infection model assessed as reduction in viable bacterial count at 0.3% solution applied topically 5 times/day dosed 1 day after infection relative to control. It counts as functional. An outline of the steps:
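Mouse cornea given three superficial 1 mm scratches on one eye under ketamine/xylazine, then 10 μL of S. aureus ATCC 29213 suspension (1 × 10^8 CFU/mL in USP phosphate buffer) applied topically. Treated topically 5 times/day from day 1 postinfection; PBS negative control; 4 mice/group killed on days 1, 2 and 3. Corneas homogenized in 0.9% NaCl with 0.25% BSA, plated in duplicate on TSA (48 h, 35 °C); log10 CFU/cornea.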

In data set [22] the test system is Staphylococcus aureus. Description: Antimicrobial activity against Staphylococcus aureus ATCC 29213 at 0.5 times MIC measured after 17 passages by multistep passage drug resistance selection study relative to wild type Staphylococcus aureus ATCC 29213 before passage. In kind it is functional. The method, boiled down: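 Multipassage selection in S. aureus ATCC29213 across an eight-concentration dilution series. Growth was read after 20−22 h. Bacteria growing at 0.5 × MIC were repassaged into a fresh series, 17 passages in total. Resistance was defined as a more than 4-fold rise over the initial MIC.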

In brackets after ≈: the same amount, converted by molar mass. Activity calls are given as the source filed them.

Usually MIC stands for the lowest concentration that inhibits growth of the organism. `CCCCCCCCCC(=O)N[C@@H](Cc1c[nH]c2ccccc12)C(=O)N[C@H](CC(N)=O)C(=O)N[C@@H](CC(=O)O)C(=O)N[C@@H]1C(=O)NCC(=O)N[C@@H](CCCN)C(=O)N[C@@H](CC(=O)O)C(=O)N[C@H](C)C(=O)N[C@@H](CC(=O)O)C(=O)NCC(=O)N[C@H](CO)C(=O)N[C@@H]([C@H](C)CC(=O)O)C(=O)N[C@@H](CC(=O)c2ccccc2N)C(=O)O[C@@H]1C`: the MIC in the data set on Staphylococcus aureus [1] was 6.25 µg/mL; in the data set with Staphylococcus aureus [2] it was 0.39 µg/mL (≈ 0.241 µM); in the data set with Staphylococcus aureus [3], 0.39 µg/mL (≈ 0.241 µM); with Staphylococcus aureus [4] it was 6.25 µg/mL.
Usually HC50 stands for the concentration that lyses half of the red blood cells. Consider “H-GIGKFLKKAKKFGKAFVKILKK-NH2 [PEXIGANAN]”, for which the Selectivity Index in data set [5], in [6], in data set [7] and in data set [9] was 2 each time. The MIC in the data set on Staphylococcus aureus [1] was determined as 200 µg/mL; in the data set on Staphylococcus aureus [2] it was 12.5 µg/mL; with Bacillus cereus it was 12.5 µg/mL; against Staphylococcus aureus [3], 12.5 µg/mL; in the data set with Staphylococcus aureus [4], 200 µg/mL; in the data set with Staphylococcus aureus [8], 25 µg/mL. Further, the MIC in the data set with Staphylococcus aureus [10] and in the data set on Staphylococcus aureus [12] was 12.5 µg/mL throughout. In [11], this compound registered an HC50 at 1 h of 120 µg/mL.
On to `COc1c(OCC(=O)N[C@@H](CCCNC(=N)N)C(=O)OC(C)(C)C)cc2oc3cc(OCC(=O)N[C@@H](CCCNC(=N)N)C(=O)OC(C)(C)C)c(CC=C(C)C)c(O)c3c(=O)c2c1CC=C(C)C`, for which the Selectivity Index in [5], in data set [6], in [7] and in data set [9] was 7 throughout. Besides, the MIC against Bacillus cereus, against Staphylococcus aureus [8], in the data set with Staphylococcus aureus [10] and against Staphylococcus aureus [12] was 12 µg/mL (≈ 12.6 µM) in each case. The HC50 at 1 h in data set [11] amounted to 79 µg/mL. This compound also showed a Retention_time in data set [13] of 9.51 min.
Regarding `CN[C@H](CC(C)C)C(=O)N[C@H]1C(=O)N[C@@H](CC(N)=O)C(=O)N[C@H]2C(=O)N[C@H]3C(=O)N[C@H](C(=O)N[C@H](C(=O)O)c4cc(O)cc(O)c4-c4cc3ccc4O)[C@H](O)c3ccc(c(Cl)c3)Oc3cc2cc(c3O[C@@H]2O[C@H](CO)[C@@H](O)[C@H](O)[C@H]2O[C@H]2C[C@](C)(N)[C@H](O)[C@H](C)O2)Oc2ccc(cc2Cl)[C@H]1O` [VANCOMYCIN], the MIC turned out to be 1 µg/mL (≈ 0.69 µM) against Enterococcus [14]; 1.56 µg/mL in the data set with Staphylococcus aureus [1]; 0.78 µg/mL (≈ 0.538 µM) in the data set with Staphylococcus aureus [2]; 8 µg/mL (≈ 5.52 µM) against Enterococcus [15]; 0.78 µg/mL (≈ 0.538 µM) with Staphylococcus aureus [3]; 0.78 µg/mL in the data set with Staphylococcus aureus [4]. In addition, the MIC against Streptococcus, against Listeria monocytogenes and in the data set on Corynebacterium jeikeium was 0.5 µg/mL (≈ 0.345 µM) each time. The result with Staphylococcus aureus [16], in the data set on Enterococcus [17], in the data set with Enterococcus [18] and in the data set with Staphylococcus aureus [19] was inactive.
In the case of `COc1c(OCC(=O)N[C@@H](CCCNC(=N)N)C(N)=O)cc2oc3cc(OCC(=O)N[C@@H](CCCNC(=N)N)C(N)=O)c(CC=C(C)C)c(O)c3c(=O)c2c1CC=C(C)C`, the Selectivity Index in data set [5] was determined as 13; in data set [6] it was 13; in data set [7], 13; in [9], 128. Moreover, the MIC is 6 µg/mL (≈ 7.17 µM) with Bacillus cereus, 6 µg/mL (≈ 7.17 µM) against Staphylococcus aureus [8], 1 µg/mL (≈ 1.19 µM) against Staphylococcus aureus [10] and 6 µg/mL (≈ 7.17 µM) with Staphylococcus aureus [12]. Besides, the HC50 at 1 h in data set [11] was 128 µg/mL. The compound also came in with a Retention_time in data set [13] of 7.4 min.
In the case of `COc1c(N2CCNC(C)C2)c(F)cc2c(=O)c(C(=O)O)cn(C3CC3)c12` (stereo not given) [GATIFLOXACIN], in the data set with Staphylococcus aureus [20], the MIC was found to be 0.1 µg/mL (≈ 0.266 µM). Also, the Ratio in the data set with Staphylococcus aureus [21] is 2.06; with Staphylococcus aureus [22], 64.
As to `CCn1cc(C(=O)O)c(=O)c2cc(F)c(N3CCNCC3)cc21` [NORFLOXACIN], inhibition of growth in the data set with Staphylococcus aureus [20] (MIC) required 2 µg/mL (≈ 6.26 µM). In the data set on Staphylococcus aureus [22], the Ratio was found to be 64.
